Values after ≈ are worked out from the molar mass of the structure shown. Active and inactive are the calls of the source. No cut-off for these calls is given here.
What was measured:
[1] = tested on: Pectobacterium carotovorum; assay: Antimicrobial activity against Erwinia carotovora at 27 to 28 degC after 24 hrs in dark; type: functional
Outline: (§1)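 MIC by microtiter bioassay scoring inhibition of spore germination or cell growth. Compounds in MeOH were dried in the wells, then 100 µL of spore or cell suspension (10^4 spores/mL or cells/mL) in appropriate medium was added. The top concentration tested was 230 to 590 µM. Controls were untreated suspension and sterile medium. Growth was scored visually on a 0–3 scale. Run in triplicate, repeated once.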

[2] = tested on: Drechslera; assay: Antimicrobial activity against Drechslera sorokiniana at 27 to 28 degC after 48 hrs in dark; type: functional; outline: as §1
[3] = tested on: Staphylococcus aureus; assay: Antimicrobial activity against Staphylococcus aureus at 37 degC after 24 hrs in dark; type: functional; outline: as §1
[4] = tested on: Fusarium culmorum; assay: Antimicrobial activity against Fusarium culmorum at 27 to 28 degC after 72 hrs in dark; type: functional; outline: as §1
[5] = tested on: Candida albicans; assay: Antimicrobial activity against Candida albicans up to 590 uM at 37 degC after 24 hrs in dark; type: functional, organism-based; outline: as §1
[6] = tested on: Pseudomonas savastanoi pv. savastanoi; assay: Antimicrobial activity against Pseudomonas savastanoi pv. savastanoi up to 590 uM at 27 to 28 degC after 24 hrs in dark; type: functional, organism-based; outline: as §1
[7] = tested on: Aspergillus fumigatus; assay: Antimicrobial activity against Aspergillus fumigatus up to 590 uM at 27 to 28 degC after 96 hrs in dark; type: functional, organism-based; outline: as §1

| SMILES | MIC [1] | MIC [2] | MIC [3] | MIC [4] | Activity [5] | Activity [6] | Activity [7] |
| --- | --- | --- | --- | --- | --- | --- | --- |
| COC[C@@H]1NC(=O)[C@@H]2CCCNN2C(=O)[C@H](C(C)C)OC(=O)[C@@H](C2(C)CC2)NC(=O)[C@@H]2C[C@@]3(O)c4ccc(Cl)c(Cl)c4N[C@H]3N2C(=O)[C@@H]([C@H](O)CC(=O)O)NC1=O [KUTZNERIDE 5] | 120 µM (≈ 101 µg/mL) | > 240 µM | 120 µM (≈ 101 µg/mL) | > 240 µM | – | – | – |
| C[C@@H]1[C@H](O)[C@@H](C)/C=C/C=C/C=C/C=C/C=C/C=C/C=C/[C@H](O[C@@H]2O[C@H](C)[C@@H](O)[C@H](N)[C@@H]2O)C[C@@H]2O[C@](O)(C[C@@H](O)C[C@@H](O)[C@H](O)CC[C@@H](O)C[C@@H](O)CC(=O)O[C@H]1C)C[C@H](O)[C@H]2C(=O)O [AMPHOTERICIN B] | – | 4 µM (≈ 3.7 µg/mL) | – | 40 µM (≈ 37 µg/mL) | – | – | – |
| COC[C@@H]1NC(=O)[C@@H]2CCC=NN2C(=O)[C@H](C(C)(C)C)OC(=O)[C@@H](C2(C)CC2)NC(=O)[C@@H]2C[C@@]3(O)c4ccc(Cl)c(Cl)c4N[C@H]3N2C(=O)[C@@H]([C@@H](O)CC(=O)O)NC1=O [KUTZNERIDE 9] | 230 µM (≈ 196 µg/mL) | > 230 µM | 60 µM (≈ 51.2 µg/mL) | > 230 µM | – | – | – |
| COC[C@@H]1NC(=O)[C@@H]2CCC=NN2C(=O)[C@H](C(C)(C)C)OC(=O)[C@@H](C2(C)CC2)NC(=O)[C@@H]2C[C@@]3(O)c4ccc(Cl)c(Cl)c4N[C@H]3N2C(=O)[C@@H]([C@H](O)CC(=O)O)NC1=O [KUTZNERIDE 4] | 120 µM (≈ 102 µg/mL) | > 590 µM | 140 µM (≈ 119 µg/mL) | > 590 µM | inactive | inactive | inactive |
| COC[C@@H]1NC(=O)[C@@H]2C[C@@H](Cl)CNN2C(=O)[C@H](C(C)(C)C)OC(=O)[C@@H](C2(C)CC2)NC(=O)[C@@H]2C[C@@]3(O)c4ccc(Cl)c(Cl)c4N[C@H]3N2C(=O)[C@@H]([C@@H](O)CC(=O)O)NC1=O [KUTZNERIDE 2] | 6 µM (≈ 5.34 µg/mL) | 110 µM (≈ 97.8 µg/mL) | 6 µM (≈ 5.34 µg/mL) | 70 µM (≈ 62.2 µg/mL) | inactive | inactive | inactive |
| COC[C@@H]1NC(=O)[C@@H]2C[C@@H](Cl)CNN2C(=O)[C@H](C(C)(C)C)OC(=O)[C@@H](C2(C)CC2)NC(=O)[C@@H]2C[C@@]3(O)c4ccc(Cl)c(Cl)c4N[C@H]3N2C(=O)[C@@H]([C@H](O)CC(=O)O)NC1=O [KUTZNERIDE 8] | 6 µM (≈ 5.34 µg/mL) | 230 µM (≈ 205 µg/mL) | 6 µM (≈ 5.34 µg/mL) | 110 µM (≈ 97.8 µg/mL) | – | – | – |
| CN[C@@H]1[C@H](O[C@H]2[C@H](O[C@H]3[C@H](O)[C@@H](O)[C@H](N=C(N)N)[C@@H](O)[C@@H]3N=C(N)N)O[C@@H](C)[C@]2(O)C=O)O[C@@H](CO)[C@H](O)[C@H]1O [STREPTOMYCIN] | – | – | 17 µM (≈ 9.89 µg/mL) | – | – | – | – |
| COC[C@@H]1NC(=O)[C@@H]2CCCNN2C(=O)[C@H](C(C)(C)C)OC(=O)[C@@H](C2(C)CC2)NC(=O)[C@@H]2C[C@@]3(O)c4ccc(Cl)c(Cl)c4N[C@H]3N2C(=O)[C@@H]([C@H](O)CC(=O)O)NC1=O [KUTZNERIDE 3] | 12 µM (≈ 10.3 µg/mL) | 260 µM (≈ 222 µg/mL) | 9 µM (≈ 7.69 µg/mL) | 260 µM (≈ 222 µg/mL) | inactive | inactive | inactive |
| COC[C@@H]1NC(=O)[C@@H]2C[C@@H](O)C=NN2C(=O)[C@H](C(C)(C)C)OC(=O)[C@@H](C2(C)CC2)NC(=O)[C@@H]2C[C@@]3(O)c4ccc(Cl)c(Cl)c4N[C@H]3N2C(=O)[C@@H]([C@H](O)CC(=O)O)NC1=O [KUTZNERIDE 6] | > 230 µM | > 400 µM | > 230 µM | > 230 µM | – | – | – |
| COC[C@@H]1NC(=O)[C@@H]2CCCNN2C(=O)[C@H](C(C)C)OC(=O)[C@@H](C2(C)CC2)NC(=O)[C@@H]2C[C@@]3(O)c4ccc(Cl)c(Cl)c4N[C@H]3N2C(=O)[C@@H]([C@@H](O)CC(=O)O)NC1=O [KUTZNERIDE 7] | 180 µM (≈ 151 µg/mL) | > 420 µM | 120 µM (≈ 101 µg/mL) | > 420 µM | – | – | – |
| COC[C@@H]1NC(=O)[C@@H]2CCCNN2C(=O)[C@H](C(C)(C)C)OC(=O)[C@@H](C2(C)CC2)NC(=O)[C@@H]2C[C@@]3(O)c4ccc(Cl)c(Cl)c4N[C@H]3N2C(=O)[C@@H]([C@@H](O)CC(=O)O)NC1=O [KUTZNERIDE 1] | 60 µM (≈ 51.3 µg/mL) | 230 µM (≈ 197 µg/mL) | 12 µM (≈ 10.3 µg/mL) | 210 µM (≈ 179 µg/mL) | inactive | inactive | inactive |
